Data as given in ChEMBL document CHEMBL1148671, “Synthesis and antibacterial activity of C12 des-methyl ketolides” (2006).
Converted amounts (≈) assume the structure as drawn.

Columns and labels:
Format in all cases: functional
Streptococcus pneumoniae [1] = experiment: Antibacterial activity against Streptococcus pneumoniae 280-962 by broth microdilution method
Outline: (§1)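 In vitro activity was read as the minimum inhibitory concentration (MIC) by broth microdilution and reported in μg/mL. The S. pneumoniae panel included erythromycin-resistant strains carrying mef or erm genes. Telithromycin and clarithromycin were run as comparators in every assay.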

Staphylococcus aureus [2] = experiment: Antibacterial activity against Staphylococcus aureus 29213 by broth microdilution method; conditions: ATCC29213; outline: as §1
Streptococcus pneumoniae [3] = experiment: Antibacterial activity against Streptococcus pneumoniae 297-749 by broth microdilution method; outline: as §1
Staphylococcus aureus [4] = experiment: Antibacterial activity against Staphylococcus aureus 33591 by broth microdilution method; outline: as §1
[5] = tested on: Staphylococcus epidermidis; experiment: Antibacterial activity against Staphylococcus epidermidis 14990 by broth microdilution method; outline: as §1
Streptococcus pneumoniae [6] = experiment: Antibacterial activity against erythromycin-resistant Streptococcus pneumoniae erm 6849 by broth microdilution method
Enterococcus faecalis [7] = experiment: Antibacterial activity against Enterococcus faecalis 29212 by broth microdilution method; outline: as §1
Streptococcus pneumoniae [8] = experiment: Antibacterial activity against erythromycin-resistant Streptococcus pneumoniae mef 5654 by broth microdilution method
Haemophilus influenzae [9] = experiment: Antibacterial activity against Haemophilus influenzae 49247 by broth microdilution method; outline: as §1
Haemophilus influenzae [10] = experiment: Antibacterial activity against Haemophilus influenzae 2762 by broth microdilution method; outline: as §1
[11] = tested on: Staphylococcus epidermidis; experiment: Antibacterial activity against Staphylococcus epidermidis f50654 by broth microdilution method; outline: as §1
Enterococcus faecalis [12] = experiment: Antibacterial activity against Enterococcus faecalis bc11148-2 by broth microdilution method; outline: as §1
Streptococcus pneumoniae [13] = experiment: Antibacterial activity against Streptococcus pneumoniae 49619 by broth microdilution method; outline: as §1
Streptococcus pyogenes = experiment: Antibacterial activity against Streptococcus pyogenes 8668 by broth microdilution method; outline: as §1
Streptococcus pneumoniae [14] = experiment: Antibacterial activity against erythromycin-resistant Streptococcus pneumoniae mef S 3427 by broth microdilution method

Which MIC (Streptococcus pneumoniae [1]) does the source give for `CC[C@H]1OC(=O)[C@H](C)C(=O)[C@H](C)[C@@H](O[C@@H]2O[C@H](C)C[C@H](N(C)C)[C@H]2O)[C@](C)(OC)C[C@@H](C)C(=O)[C@H](C)[C@@H]2[C@@H]1OC(=O)N2CCCCn1ccc2c(N)cccc21` here?
Its MIC is at most 0.05 mg/L.

What about the MIC (Staphylococcus aureus [2]) of the same compound?
Its MIC is 0.2 mg/L (≈ 0.255 µM).

What about the MIC (Streptococcus pneumoniae [3]) of the same compound?
Its MIC is at most 0.05 mg/L.

And the MIC (Staphylococcus aureus [4])?
Its MIC is over 50 mg/L.

What about the MIC [5] of the same compound?
Its MIC is 0.4 mg/L (≈ 0.51 µM).

And the MIC (Streptococcus pneumoniae [6])?
The MIC was 25 mg/L (≈ 31.8 µM).

And the MIC (Enterococcus faecalis [7])?
The MIC was at most 0.05 mg/L.

And the MIC (Streptococcus pneumoniae [8])?
Its MIC is 0.78 mg/L (≈ 0.994 µM).

What about the MIC (Haemophilus influenzae [9]) of the same compound?
Its MIC is 3.13 mg/L (≈ 3.99 µM).

And the MIC (Haemophilus influenzae [10])?
The MIC was 1.56 mg/L (≈ 1.99 µM).

And the MIC [11]?
The MIC was 0.78 mg/L (≈ 0.994 µM).

And the MIC (Enterococcus faecalis [12])?
The MIC was 6.25 mg/L (≈ 7.96 µM).

What about the MIC (Streptococcus pneumoniae [13]) of the same compound?
Its MIC is 0.1 mg/L (≈ 0.127 µM).

What about the MIC (Streptococcus pyogenes) of the same compound?
The MIC was at most 0.05 mg/L.

What does the source list for `CC[C@H]1OC(=O)[C@H](C)C(=O)[C@H](C)[C@@H](O[C@@H]2O[C@H](C)C[C@H](N(C)C)[C@H]2O)[C@](C)(OC)C[C@@H](C)C(=O)[C@H](C)[C@@H]2[C@@H]1OC(=O)N2CCCCn1cnc2ncccc21`?
MIC (Streptococcus pneumoniae [1]): ≤ 0.05 mg/L; MIC (Staphylococcus aureus [2]): 0.4 mg/L (≈ 0.518 µM); MIC (Streptococcus pneumoniae [3]): ≤ 0.05 mg/L; MIC (Staphylococcus aureus [4]): > 50 mg/L; MIC [5]: 0.4 mg/L (≈ 0.518 µM); MIC (Streptococcus pneumoniae [6]): 0.78 mg/L (≈ 1.01 µM); MIC (Enterococcus faecalis [7]): 0.1 mg/L (≈ 0.13 µM); MIC (Streptococcus pneumoniae [8]): 3.13 mg/L (≈ 4.05 µM); MIC (Haemophilus influenzae [9]): 3.13 mg/L (≈ 4.05 µM); MIC (Streptococcus pneumoniae [14]): 0.4 mg/L (≈ 0.518 µM); MIC [11]: 0.4 mg/L (≈ 0.518 µM); MIC (Enterococcus faecalis [12]): > 50 mg/L; MIC (Streptococcus pneumoniae [13]): ≤ 0.05 mg/L; MIC (Streptococcus pyogenes): ≤ 0.05 mg/L

What does the source list for `CC[C@H]1OC(=O)[C@H](C)C(=O)[C@H](C)[C@@H](O[C@@H]2O[C@H](C)C[C@H](N(C)C)[C@H]2O)[C@](C)(OC)C[C@@H](C)C(=O)[C@H](C)[C@@H]2[C@@H]1OC(=O)N2CCCCc1ccc2ccccc2n1`?
MIC (Streptococcus pneumoniae [1]): ≤ 0.05 mg/L; MIC (Staphylococcus aureus [2]): 0.4 mg/L (≈ 0.512 µM); MIC (Streptococcus pneumoniae [3]): ≤ 0.05 mg/L; MIC (Staphylococcus aureus [4]): > 50 mg/L; MIC [5]: 0.2 mg/L (≈ 0.256 µM); MIC (Streptococcus pneumoniae [6]): 25 mg/L (≈ 32 µM); MIC (Enterococcus faecalis [7]): ≤ 0.05 mg/L; MIC (Streptococcus pneumoniae [8]): 0.2 mg/L (≈ 0.256 µM); MIC (Haemophilus influenzae [9]): 3.13 mg/L (≈ 4 µM); MIC [11]: 0.2 mg/L (≈ 0.256 µM); MIC (Enterococcus faecalis [12]): 3.13 mg/L (≈ 4 µM); MIC (Streptococcus pneumoniae [13]): ≤ 0.05 mg/L; MIC (Streptococcus pyogenes): ≤ 0.05 mg/L

For `CC[C@H]1OC(=O)[C@H](C)C(=O)[C@H](C)[C@@H](O[C@@H]2O[C@H](C)C[C@H](N(C)C)[C@H]2O)[C@](C)(OC)C[C@@H](C)C(=O)[C@H](C)[C@@H]2[C@@H]1OC(=O)N2CCCCn1ccc2ccccc21`, which MIC (Streptococcus pneumoniae [1]) is on record?
The MIC was at most 0.05 mg/L.

And the MIC (Staphylococcus aureus [2])?
The MIC was 0.4 mg/L (≈ 0.519 µM).

What about the MIC (Streptococcus pneumoniae [3]) of the same compound?
The MIC was at most 0.05 mg/L.

What about the MIC (Staphylococcus aureus [4]) of the same compound?
Its MIC is over 50 mg/L.

And the MIC [5]?
Its MIC is 0.2 mg/L (≈ 0.26 µM).

What about the MIC (Streptococcus pneumoniae [6]) of the same compound?
Its MIC is 6.25 mg/L (≈ 8.12 µM).

What about the MIC (Enterococcus faecalis [7]) of the same compound?
Its MIC is 0.1 mg/L (≈ 0.13 µM).

And the MIC (Streptococcus pneumoniae [8])?
Its MIC is 0.2 mg/L (≈ 0.26 µM).

And the MIC (Haemophilus influenzae [9])?
The MIC was 6.25 mg/L (≈ 8.12 µM).

And the MIC [11]?
Its MIC is 0.4 mg/L (≈ 0.519 µM).

What about the MIC (Enterococcus faecalis [12]) of the same compound?
Its MIC is over 50 mg/L.

And the MIC (Streptococcus pneumoniae [13])?
Its MIC is at most 0.05 mg/L.

What about the MIC (Streptococcus pyogenes) of the same compound?
The MIC was at most 0.05 mg/L.

Which results are given for `CC[C@H]1OC(=O)[C@H](C)C(=O)[C@H](C)[C@@H](O[C@@H]2O[C@H](C)C[C@H](N(C)C)[C@H]2O)[C@](C)(OC)C[C@@H](C)C(=O)[C@H](C)[C@@H]2[C@@H]1OC(=O)N2CCCCc1ccc(-c2cncnc2)s1`?
MIC (Streptococcus pneumoniae [1]): ≤ 0.05 mg/L; MIC (Staphylococcus aureus [2]): 0.2 mg/L (≈ 0.245 µM); MIC (Streptococcus pneumoniae [3]): ≤ 0.05 mg/L; MIC (Staphylococcus aureus [4]): > 50 mg/L; MIC [5]: 0.2 mg/L (≈ 0.245 µM); MIC (Streptococcus pneumoniae [6]): > 50 mg/L; MIC (Enterococcus faecalis [7]): ≤ 0.05 mg/L; MIC (Streptococcus pneumoniae [8]): 0.4 mg/L (≈ 0.491 µM); MIC (Haemophilus influenzae [9]): 12.5 mg/L (≈ 15.3 µM); MIC (Haemophilus influenzae [10]): 3.13 mg/L (≈ 3.84 µM); MIC [11]: 0.2 mg/L (≈ 0.245 µM); MIC (Enterococcus faecalis [12]): > 50 mg/L; MIC (Streptococcus pneumoniae [13]): ≤ 0.05 mg/L; MIC (Streptococcus pyogenes): ≤ 0.05 mg/L

Which results are given for `CC[C@H]1OC(=O)[C@H](C)C(=O)[C@H](C)[C@@H](O[C@@H]2O[C@H](C)C[C@H](N(C)C)[C@H]2O)[C@](C)(OC)C[C@@H](C)C(=O)[C@H](C)[C@@H]2[C@@H]1OC(=O)N2CCCCn1ccc2ncccc21`?
MIC (Streptococcus pneumoniae [1]): ≤ 0.05 mg/L; MIC (Staphylococcus aureus [2]): 0.2 mg/L (≈ 0.259 µM); MIC (Streptococcus pneumoniae [3]): ≤ 0.05 mg/L; MIC (Staphylococcus aureus [4]): > 50 mg/L; MIC [5]: 0.4 mg/L (≈ 0.519 µM); MIC (Streptococcus pneumoniae [6]): 0.2 mg/L (≈ 0.259 µM); MIC (Enterococcus faecalis [7]): 0.1 mg/L (≈ 0.13 µM); MIC (Streptococcus pneumoniae [8]): 0.2 mg/L (≈ 0.259 µM); MIC (Haemophilus influenzae [9]): 1.56 mg/L (≈ 2.02 µM); MIC (Haemophilus influenzae [10]): 0.78 mg/L (≈ 1.01 µM); MIC [11]: 0.4 mg/L (≈ 0.519 µM); MIC (Enterococcus faecalis [12]): 6.25 mg/L (≈ 8.11 µM); MIC (Streptococcus pneumoniae [13]): ≤ 0.05 mg/L; MIC (Streptococcus pyogenes): ≤ 0.05 mg/L

Which MIC (Streptococcus pneumoniae [1]) does the source give for `CC[C@H]1OC(=O)[C@H](C)C(=O)[C@H](C)[C@@H](O[C@@H]2O[C@H](C)C[C@H](N(C)C)[C@H]2O)[C@](C)(OC)C[C@@H](C)C(=O)[C@H](C)[C@@H]2[C@@H]1OC(=O)N2CCCCn1cnc2cccnc21` here?
Its MIC is at most 0.05 mg/L.

What about the MIC (Staphylococcus aureus [2]) of the same compound?
The MIC was 0.2 mg/L (≈ 0.259 µM).

What about the MIC (Streptococcus pneumoniae [3]) of the same compound?
Its MIC is at most 0.05 mg/L.

And the MIC (Staphylococcus aureus [4])?
Its MIC is over 50 mg/L.

What about the MIC [5] of the same compound?
Its MIC is 0.2 mg/L (≈ 0.259 µM).

What about the MIC (Streptococcus pneumoniae [6]) of the same compound?
The MIC was 0.78 mg/L (≈ 1.01 µM).

What about the MIC (Enterococcus faecalis [7]) of the same compound?
Its MIC is at most 0.05 mg/L.

And the MIC (Streptococcus pneumoniae [8])?
The MIC was 0.78 mg/L (≈ 1.01 µM).

What about the MIC (Haemophilus influenzae [9]) of the same compound?
The MIC was 3.13 mg/L (≈ 4.05 µM).

What about the MIC [11] of the same compound?
Its MIC is 0.4 mg/L (≈ 0.518 µM).

And the MIC (Enterococcus faecalis [12])?
The MIC was 50 mg/L (≈ 64.8 µM).

And the MIC (Streptococcus pneumoniae [13])?
Its MIC is at most 0.05 mg/L.

And the MIC (Streptococcus pyogenes)?
The MIC was at most 0.05 mg/L.

`CC[C@H]1OC(=O)[C@H](C)C(=O)[C@H](C)[C@@H](O[C@@H]2O[C@H](C)C[C@H](N(C)C)[C@H]2O)[C@](C)(OC)C[C@@H](C)C(=O)[C@H](C)[C@@H]2[C@@H]1OC(=O)N2CCCCc1ncc(-c2cccc(N)c2)s1` was tested. Which MIC (Streptococcus pneumoniae [1]) did it give?
Its MIC is at most 0.05 mg/L.

What about the MIC (Staphylococcus aureus [2]) of the same compound?
The MIC was 0.4 mg/L (≈ 0.482 µM).

What about the MIC (Streptococcus pneumoniae [3]) of the same compound?
Its MIC is at most 0.05 mg/L.

And the MIC (Staphylococcus aureus [4])?
The MIC was over 50 mg/L.

And the MIC [5]?
The MIC was 0.4 mg/L (≈ 0.482 µM).

What about the MIC (Streptococcus pneumoniae [6]) of the same compound?
The MIC was 50 mg/L (≈ 60.3 µM).

What about the MIC (Enterococcus faecalis [7]) of the same compound?
The MIC was 0.2 mg/L (≈ 0.241 µM).

And the MIC (Streptococcus pneumoniae [8])?
The MIC was 0.78 mg/L (≈ 0.941 µM).

What about the MIC (Haemophilus influenzae [9]) of the same compound?
The MIC was 6.25 mg/L (≈ 7.54 µM).

And the MIC (Haemophilus influenzae [10])?
Its MIC is 1.56 mg/L (≈ 1.88 µM).

What about the MIC [11] of the same compound?
The MIC was 0.2 mg/L (≈ 0.241 µM).

What about the MIC (Enterococcus faecalis [12]) of the same compound?
The MIC was 3.13 mg/L (≈ 3.78 µM).

What about the MIC (Streptococcus pneumoniae [13]) of the same compound?
Its MIC is at most 0.05 mg/L.

What about the MIC (Streptococcus pyogenes) of the same compound?
Its MIC is at most 0.05 mg/L.
